Experimental data as given in paper PMC9851031 (ACS Omega, 2023).

Columns and labels:
Type in all cases: in vivo
[1] = system: Swiss albino mice; assay: Acute toxicity; conditions: for number of animals dead/tot number of animals tested: i.p., observed 24 h
Method in brief: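 Albino mice, five per cage, on a 12 h light/dark cycle, fasted overnight. Acute toxic-class testing followed OECD 423. Deaths and signs of toxicity were recorded after dosing to estimate the median lethal dose.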

[2] = system: MES-induced seizure in albino mice; assay: Maximum electroshock; conditions: i.p. in mice, 4.0 h; doses 30, 100, 300 mg/kg
Method in brief: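 Albino mice, fasted overnight, received test compound i.p. in PEG-200 at 30, 100 and 300 mg/kg. Electroshock was 60-cycle alternating current, 50 mA for 0.25 s, delivered via ear-clip electrodes, with testing at 0.5 and 4 h after dosing. Protection meant abolition of hind limb tonic extension. The minimum dose protecting more than half of animals (n = 5) was recorded.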

[3] = system: scPTZ-induced seizure in albino mice; assay: Subcutaneous pentylenetetrazole; conditions: Mus musculus, ip, 4 h, read-out: scPTZ minimum dose for antiepileptic potential
Method in brief: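 Overnight-fasted albino mice were dosed i.p. with test compound in PEG-200 at 30, 100 and 300 mg/kg and observed at 0.5 and 4 h. Pentylenetetrazole was injected subcutaneously in the posterior midline. Protection meant no clonic spasm episode lasting 5 s, n = 5 per group. The minimum protective dose was reported.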

[4] = system: albino mice; assay: Rotarod neurotoxicity test; conditions: doses 30, 100, 300 mg/kg; for neurotoxicity minimum dose: i.p. in mice
Method in brief: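 Albino mice of either sex, housed five per cage on a 12 h light/dark cycle and fasted overnight, were first trained to balance on a 3.2 cm diameter rod turning at 6 rpm. Trained mice then received test compound i.p. in PEG-200 at 30, 100 or 300 mg/kg. Neurotoxicity was scored as failure to stay on the rod for at least 1 min in each of three successive trials.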

[5] = system: mice; assay: Antidepressant activity: locomotor activity by actophotometer; conditions: for depressant effect (in words): actophotometer, 100 mg/kg; for % reduction in locomotor activity / locomotor activity score, after treatment means ± SEM: n = 5, 5 min
Method in brief: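 Actophotometer test in mice. Test compound at 100 mg/kg or diazepam standard was given intraperitoneally. Locomotor activity scores were taken at baseline and after treatment over a 5 min span, n = 5. Percent reduction in locomotor activity was calculated against control. Data are mean ± SEM, analysed by one-way ANOVA with Dunnett's test.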

[6] = 100 mg/kg, after a few minutes of administration

Row | SMILES | acute toxicity observation ([1]; 300 mg/kg body weight, 24 h) | number of animals dead/tot number of animals tested ([1]; dosage 5 mg/kg) | number of animals dead/tot number of animals tested ([1]; dosage 30 mg/kg) | number of animals dead/tot number of animals tested ([1]; dosage 100 mg/kg) | number of animals dead/tot number of animals tested ([1]; dosage 300 mg/kg) | HLTE (MES) minimum dose for antiepileptic potential [2] | minimal effective dose [3] | neurotoxicity minimum dose ([4]; 0.5 h) | neurotoxicity minimum dose ([4]; 4.0 h) | neurotoxicity (in words) [4] | depressant effect (in words) [5] | % reduction in locomotor activity ([5]; dose 100 mg/kg) | locomotor activity score, after treatment means ± SEM ([5]; dose 100 mg/kg) | acute toxicity observation [1, 6] | % reduction in locomotor activity ([5]; 4 mg/kg (intraperitoneally)) | locomotor activity score, after treatment means ± SEM ([5]; 4 mg/kg (intraperitoneally))
1 | COc1ccc(-c2nc3ccccc3s2)cc1OCc1nnc(-c2ccc(Cl)cc2)o1 [6g, 2-{3-[5-(4-Chloro-phenyl)-[1,3,4]oxadiazol-2-ylmethoxy]-4-methoxy-phenyl}-benzothiazole] | mortality with involuntary movements | 0/3 | 0/3 | 0/3 | 1/3 |  |  |  |  |  |  |  |  |  |  | 
2 | COc1ccc(-c2nc3ccccc3s2)cc1OCc1nnc(-c2ccc(N(C)C)cc2)o1 [6m, {4-[5-(5-Benzothiazol-2-yl-2-methoxy-phenoxymethyl)-[1,3,4]oxadiazol-2-yl]-phenyl}-dimethylamine] |  | 0/3 | 0/3 | 0/3 | 0/3 | failed to exhibit activity |  |  |  |  |  |  |  |  |  | 
3 | CCC1(c2ccccc2)C(=O)NC(=O)NC1=O [phenobarbital, reference compound] |  | 0/3 | 0/3 | 0/3 | 0/3 |  | 100 mg/kg | 100 mg/kg | 300 mg/kg |  |  |  |  |  |  | 
4 | COc1ccc(-c2nc3ccccc3s2)cc1OCc1nnc(-c2ccc(O)cc2)o1 [6l, 4-[5-(5-Benzothiazol-2-yl-2-methoxy-phenoxymethyl)-[1,3,4]oxadiazol-2-yl]-phenol] |  | 0/3 | 0/3 | 0/3 | 0/3 |  |  |  |  | no neurotoxicity | not depressants | 0.73% | 375.8 ± 3.65^ns |  |  | 
5 | COc1ccc(-c2nc3ccccc3s2)cc1OCc1nnc(-c2ccc(Br)cc2)o1 [6c, 2-{3-[5-(4-Bromo-phenyl)-[1,3,4]oxadiazol-2-ylmethoxy]-4-methoxy-phenyl}-benzothiazole] | mortality with involuntary movements | 0/3 | 0/3 | 1/3 | 2/3 | failed to exhibit activity |  | 300 mg/kg | 300 mg/kg |  |  |  |  | slight spasmodic behavior |  | 
6 | COc1ccc(-c2nc3ccccc3s2)cc1OCc1nnc(-c2cc([N+](=O)[O-])cc([N+](=O)[O-])c2O)o1 [6j, 2-[5-(5-Benzothiazol-2-yl-2-methoxy-phenoxymethyl)-[1,3,4]oxadiazol-2-yl]-4,6-dinitro-phenol] |  | 0/3 | 0/3 | 0/3 | 0/3 |  |  |  |  | no neurotoxicity | not depressants | 0.48% | 368.8 ± 2.63^ns |  |  | 
7 | O=C1NC(=O)C(c2ccccc2)(c2ccccc2)N1 [phenytoin, reference compound] |  | 0/3 | 0/3 | 0/3 | 0/3 |  |  | 100 mg/kg | 100 mg/kg |  |  |  |  |  |  | 
8 | COc1ccc(-c2nc3ccccc3s2)cc1OCc1nnc(-c2c(OC)cccc2OC)o1 [6n, 2-{3-[5-(2,6-Dimethoxyphenyl)-[1,3,4]oxadiazol-2-ylmethoxy]-4-methoxy-phenyl}benzothiazole] |  | 0/3 | 0/3 | 0/3 | 0/3 |  |  |  |  |  |  |  |  |  |  | 
9 | COc1ccc(-c2nc3ccccc3s2)cc1OCc1nnc(-c2ccc([N+](=O)[O-])cc2)o1 [6h, 2-{4-Methoxy-3-[5-(4-nitro-phenyl)-[1,3,4]oxadiazol-2-ylmethoxy]-phenyl}-benzothiazole] |  | 0/3 | 0/3 | 0/3 | 0/3 |  |  |  |  | no neurotoxicity | not depressants | 0.37% | 373.4 ± 3.85^ns |  |  | 
10 | COc1ccc(-c2nc3ccccc3s2)cc1OCc1nnc(Cc2ccccc2)o1 [6e, 2-[3-(5-Benzyl-[1,3,4]oxadiazol-2-ylmethoxy)-4-methoxy-phenyl]-benzothiazole] | mortality with involuntary movements | 0/3 | 0/3 | 1/3 | 1/3 |  |  |  |  |  |  |  |  | slight spasmodic behavior |  | 
11 | COc1ccc(-c2nc3ccccc3s2)cc1OCc1nnc(C(c2ccccc2)c2ccccc2)o1 [6i, 2-[3-(5-Benzhydryl-[1,3,4]oxadiazol-2-ylmethoxy)-4-methoxy-phenyl]-benzothiazole] | mortality with involuntary movements | 0/3 | 0/3 | 0/3 | 1/3 |  |  |  |  |  |  |  |  |  |  | 
12 | COc1ccc(-c2nc3ccccc3s2)cc1OCc1nnc(-c2c(C)cccc2C)o1 [6k, 2-{3-[5-(2,6-Dimethylphenyl)-[1,3,4]oxadiazol-2-ylmethoxy]-4-methoxy-phenyl}-benzothiazole] | mortality with involuntary movements | 0/3 | 0/3 | 0/3 | 1/3 |  |  |  |  |  |  |  |  |  |  | 
13 | COc1ccc(-c2nc3ccccc3s2)cc1OCc1nnc(-c2ccccc2)o1 [6d, 2-[4-Methoxy-3-(5-phenyl-[1,3,4]oxadiazol-2-ylmethoxy)-phenyl]-benzothiazole] | mortality with involuntary movements | 0/3 | 0/3 | 0/3 | 2/3 |  |  |  |  |  |  |  |  |  |  | 
14 | COc1ccc(-c2nnc(COc3cc(-c4nc5ccccc5s4)ccc3OC)o2)cc1 [6b, 2-{4-Methoxy-3-[5-(4-methoxy-phenyl)-[1,3,4]oxadiazol-2-ylmethoxy]-phenyl}-benzothiazole] |  | 0/3 | 0/3 | 0/3 | 0/3 | failed to exhibit activity |  |  |  |  |  |  |  |  |  | 
15 | COc1ccc(-c2nc3ccccc3s2)cc1OCc1nnc(-c2ccc(N)cc2)o1 [6a, 4-[5-(5-Benzothiazol-2-yl-2-methoxy-phenoxymethyl)-[1,3,4]oxadiazol-2-yl]-phenylamine] |  | 0/3 | 0/3 | 0/3 | 0/3 |  |  |  |  |  |  |  |  |  |  | 
16 | CN1C(=O)CN=C(c2ccccc2)c2cc(Cl)ccc21 [diazepam, reference compound] |  |  |  |  |  |  |  |  |  |  |  |  |  |  | 80.4% | 74.6 ± 2.65
